Results published in ChEMBL document CHEMBL2151034, “Synthesis, biological evaluation and molecular docking studies of 3-(triazolyl)-coumarin derivatives: effect on inducible nitric oxide synthase” (Eur J Med Chem, 2012).
Calls of active or inactive are those of the source. The rule behind the calls is not given here.

What was measured:
Neutrophil [1] = test: Inhibition of LPS-induced iNOS expression in Wistar rat neutrophils assessed as reduction of NO production after 18 hrs by Western blot analysis; type: functional, cell-based
Method in brief: (§1)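 Glycogen-elicited Wistar rat neutrophils, 1 × 10⁶ cells, incubated 18 h with LPS plus compound or control. Protein: homogenate in 50 mM Tris pH 7.4 with PMSF, 50 µg run on 7% SDS-PAGE, blocked with casein, mouse monoclonal anti-iNOS at 500 ng/mL, HRP chemiluminescence, densitometry normalized to β-actin. mRNA: real-time PCR against GAPDH, quantified by the Liu and Saint method. Mean ± s.e.m. of 4 independent assays.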

Neutrophil [2] = test: Inhibition of iNOS expression in Wistar rat neutrophils assessed as reduction of NO production after 18 hrs by Western blot analysis; type: functional, cell-based; method in brief: as §1
[3] = Induction of PGE2 production in Wistar rat neutrophils at 100 uM after 18 hrs by ELISA; type: cell-based; settings: neutrophil
Method in brief: (§2)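 Rat peritoneal neutrophils elicited by intraperitoneal oyster glycogen, 1 × 10⁶ cells, incubated 18 h at 37 °C in 5% CO2 in medium alone (basal) or with LPS, with compounds in HBSS added at the same time. Supernatant frozen at −80 °C. TNF-α and PGE2 quantified by ELISA in pg/ml. Compared against HBSS-treated cells. Mean ± s.e.m. of 4 independent assays.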

Neutrophil [4] = test: Antiinflammatory activity in Wistar rat neutrophils assessed as reduction of TNFalpha production at 100 uM after 18 hrs by ELISA; type: functional, cell-based; method in brief: as §2
[5] = Induction of apoptosis in Wistar rat neutrophils; type: cell-based; settings: neutrophil
[6] = Cytotoxicity against Wistar rat neutrophils assessed as cell viability; type: cell-based, Neutrophil; settings: read-out: Activity
Neutrophil [7] = test: Antiinflammatory activity in Wistar rat neutrophils assessed as inhibition of LPS-stimulated PGE2 production at 100 uM after 18 hrs by ELISA; type: functional, cell-based
Method in brief: (§3)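 Glycogen-elicited peritoneal neutrophils from male Wistar rats, 1 × 10⁶ cells, 18 h at 37 °C in 5% CO2 with or without E. coli LPS (serotype 026:B6). Compounds given at the same time, dissolved in HBSS; HBSS-treated cells serve as control. Nitrite measured by Griess reaction (absorbance at 550 nm, 10 min). PGE2 measured by ELISA in supernatant stored frozen at −80 °C. Mean ± s.e.m. of 4 independent assays.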

Neutrophil [8] = test: Antiinflammatory activity in Wistar rat neutrophils assessed as inhibition of LPS-stimulated TNFalpha production at 1000 uM after 18 hrs by ELISA; type: functional, cell-based; method in brief: as §2
Neutrophil [9] = test: Antiinflammatory activity in Wistar rat neutrophils assessed as inhibition of LPS-stimulated NO production at 10 to 100 uM after 18 hrs by Griess method; type: functional, cell-based; method in brief: as §3
Neutrophil [10] = test: Antiinflammatory activity in Wistar rat neutrophils assessed as reduction of LPS-stimulated TNFalpha production at 100 uM after 18 hrs by ELISA; type: functional, cell-based; method in brief: as §2
[11] = molecular target: Nitric oxide synthase, inducible (Rattus norvegicus) (UniProt Q06518); test: Inhibition of iNOS in LPS-stimulated Wistar rat neutrophils assessed as decrease in total NOS activity at 100 uM after 18 hrs by enzymatic assay
Method in brief: (§4)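 Neutrophils treated 18 h with LPS and compound, then homogenized in cold 50 mM Tris-HCl pH 7.4 with 1 mM PMSF and 1 mM L-citrulline. Homogenates incubated 30 min at 37 °C with 1 mM NADPH. Activity expressed as pmol L-citrulline/min/mg protein, with protein by Bradford. Calcium-independent (iNOS) activity defined by omitting CaCl2 and adding 1 mM EGTA; 1 mM L-NAME used as control. Mean ± s.e.m., n = 4.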

[12] = molecular target: T1, Nitric oxide synthase 3 (Rattus norvegicus) (UniProt Q62600); test: Inhibition of eNOS in rat PMEC assessed as reduction in nitrite level at 100 uM after 48 hrs by Griess method
T1 sequence (whole entry): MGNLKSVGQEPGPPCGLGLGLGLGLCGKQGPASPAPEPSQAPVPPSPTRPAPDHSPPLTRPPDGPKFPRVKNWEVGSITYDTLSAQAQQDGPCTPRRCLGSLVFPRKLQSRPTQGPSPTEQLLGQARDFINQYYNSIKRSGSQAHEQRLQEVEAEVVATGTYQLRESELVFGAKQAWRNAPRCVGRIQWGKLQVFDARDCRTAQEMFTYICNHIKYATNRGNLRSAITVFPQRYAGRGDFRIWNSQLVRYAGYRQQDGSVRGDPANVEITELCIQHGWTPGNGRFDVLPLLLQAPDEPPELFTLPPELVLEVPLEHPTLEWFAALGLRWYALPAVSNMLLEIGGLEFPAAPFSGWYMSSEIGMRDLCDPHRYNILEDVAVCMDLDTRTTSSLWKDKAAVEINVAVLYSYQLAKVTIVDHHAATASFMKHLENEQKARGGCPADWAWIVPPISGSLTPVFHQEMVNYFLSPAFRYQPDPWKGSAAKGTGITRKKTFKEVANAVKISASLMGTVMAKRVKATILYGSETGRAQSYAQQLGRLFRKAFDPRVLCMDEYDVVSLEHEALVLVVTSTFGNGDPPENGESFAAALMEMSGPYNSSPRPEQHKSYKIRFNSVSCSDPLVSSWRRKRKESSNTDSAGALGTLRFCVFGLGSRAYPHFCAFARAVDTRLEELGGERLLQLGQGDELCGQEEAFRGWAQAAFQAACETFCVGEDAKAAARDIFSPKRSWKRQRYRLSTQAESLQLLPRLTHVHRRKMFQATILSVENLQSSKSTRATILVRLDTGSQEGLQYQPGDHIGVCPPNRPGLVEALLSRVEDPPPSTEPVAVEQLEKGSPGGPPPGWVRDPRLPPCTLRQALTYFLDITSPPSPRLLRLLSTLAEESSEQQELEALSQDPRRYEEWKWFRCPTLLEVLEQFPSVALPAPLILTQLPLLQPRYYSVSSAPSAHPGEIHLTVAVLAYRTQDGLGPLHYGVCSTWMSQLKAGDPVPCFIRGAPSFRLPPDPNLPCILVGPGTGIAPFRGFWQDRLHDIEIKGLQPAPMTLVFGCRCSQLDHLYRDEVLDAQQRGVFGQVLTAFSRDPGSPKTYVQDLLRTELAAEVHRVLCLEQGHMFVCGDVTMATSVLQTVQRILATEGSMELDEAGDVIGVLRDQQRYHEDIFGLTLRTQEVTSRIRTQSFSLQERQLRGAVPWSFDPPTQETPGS
Method in brief: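 Primary microvascular endothelial cells from rat cremaster muscle explants, grown in DMEM with 20% fetal calf serum and used at confluence after subculture. Incubated 48 h at 37 °C in 5% CO2 without LPS, with coumarin compounds or L-NAME at 100 µM. Nitrite in supernatant measured by Griess reaction at 550 nm. Mean ± s.e.m. of 4 independent assays.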

Neutrophil [13] = test: Antiinflammatory activity in Wistar rat neutrophils assessed as inhibition of LPS-stimulated PGE2 production at 1000 uM after 18 hrs by ELISA; type: functional, cell-based; method in brief: as §3
[14] = molecular target: Nitric oxide synthase, inducible (Rattus norvegicus) (UniProt Q06518); test: Inhibition of iNOS activity in LPS-stimulated Wistar rat neutrophils at 100 uM after 18 hrs by enzymatic assay; method in brief: as §4
[15] = Induction of necrosis in Wistar rat neutrophils; type: cell-based; settings: neutrophil
[16] = Inhibition of LPS-stimulated NO production in Wistar rat neutrophils at 10 uM after 18 hrs by Griess method; settings: neutrophil
[17] = Induction of TNFalpha production in Wistar rat neutrophils at 100 uM after 18 hrs by ELISA relative to vehicle-treated control; type: cell-based; settings: neutrophil; method in brief: as §2
Rattus norvegicus = test: Antiinflammatory activity in LPS-induced rat subcutaneous dorsal inflamed tissue assessed as reduction of neutrophil recruitment at 50 mg/kg, ip after 4 hrs post LPS challenge by Giemsa staining; type: functional, organism-based; parameters: dose 50 mg/kg
Method in brief: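 Rat dorsal air pouch: 10 mL sterile air injected subcutaneously, refilled with 10 mL on day 7. On day 10, 50 mg/kg in 1 mL sterile PBS was given intraperitoneally (per methods) at the same time as LPS (1.5 mg/mL) was injected into the pouch; controls got PBS. Exudate leukocytes were counted 4 h later by Neubauer chamber and dyed smears. Mean ± s.e.m., 3 animals/group.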

Neutrophil [18] = test: Inhibition of LPS-induced cytoplasmic iNOS expression in Wistar rat neutrophils assessed as decrease in protein level after 18 hrs by Western blot analysis; type: functional, cell-based; method in brief: as §1
Neutrophil [19] = test: Inhibition of LPS-induced iNOS gene expression in Wistar rat neutrophils assessed as decrease in mRNA level after 18 hrs by real-time PCR analysis; type: functional, cell-based; method in brief: as §1

Sequence of Nitric oxide synthase, inducible (Rattus norvegicus) (Q06518 whole entry): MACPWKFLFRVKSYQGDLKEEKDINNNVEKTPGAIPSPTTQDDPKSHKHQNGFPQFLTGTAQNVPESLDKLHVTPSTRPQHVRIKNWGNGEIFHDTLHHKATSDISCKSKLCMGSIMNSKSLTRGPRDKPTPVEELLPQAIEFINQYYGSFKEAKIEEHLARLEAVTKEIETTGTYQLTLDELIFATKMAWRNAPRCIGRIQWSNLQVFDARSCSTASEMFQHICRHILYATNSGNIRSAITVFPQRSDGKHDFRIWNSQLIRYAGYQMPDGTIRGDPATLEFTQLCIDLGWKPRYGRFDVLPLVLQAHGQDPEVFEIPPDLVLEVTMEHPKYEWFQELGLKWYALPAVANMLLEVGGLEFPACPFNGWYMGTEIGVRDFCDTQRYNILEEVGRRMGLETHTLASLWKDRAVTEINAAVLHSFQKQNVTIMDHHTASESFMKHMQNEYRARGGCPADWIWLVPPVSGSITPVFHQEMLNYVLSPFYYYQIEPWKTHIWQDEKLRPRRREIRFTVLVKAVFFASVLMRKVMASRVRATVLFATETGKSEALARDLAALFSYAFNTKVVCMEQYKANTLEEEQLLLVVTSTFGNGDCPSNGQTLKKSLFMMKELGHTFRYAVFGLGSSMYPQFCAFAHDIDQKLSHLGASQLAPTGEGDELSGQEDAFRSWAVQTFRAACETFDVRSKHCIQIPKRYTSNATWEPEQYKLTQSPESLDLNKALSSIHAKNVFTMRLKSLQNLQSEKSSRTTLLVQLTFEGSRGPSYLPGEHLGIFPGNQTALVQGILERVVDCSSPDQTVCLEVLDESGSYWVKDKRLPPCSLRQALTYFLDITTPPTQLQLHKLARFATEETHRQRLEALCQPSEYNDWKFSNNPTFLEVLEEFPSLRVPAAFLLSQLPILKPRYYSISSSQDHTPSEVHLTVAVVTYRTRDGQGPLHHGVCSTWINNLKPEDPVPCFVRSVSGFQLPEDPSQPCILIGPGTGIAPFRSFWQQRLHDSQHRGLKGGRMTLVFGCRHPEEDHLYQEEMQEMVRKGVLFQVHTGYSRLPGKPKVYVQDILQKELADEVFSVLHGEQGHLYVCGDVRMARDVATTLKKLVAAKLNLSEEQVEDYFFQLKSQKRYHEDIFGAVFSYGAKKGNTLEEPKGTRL

SMILES | inhibition (Neutrophil [1]) | inhibition (Neutrophil [2]) | Activity [3] | Activity (Neutrophil [4]) | Activity [5] | viability [6] [%] | inhibition (Neutrophil [7]) | inhibition (Neutrophil [8]) | inhibition (Neutrophil [9]) | Activity (Neutrophil [10]) | inhibition [11] | inhibition [12] | inhibition (Neutrophil [13]) | inhibition [14] | Activity [15] | Activity [16] | Activity [17] | Activity (Rattus norvegicus) | inhibition (Neutrophil [18]) | inhibition (Neutrophil [19])
CCCCCCCCn1cc(-c2cc3ccccc3oc2=O)nn1 | Active | Active | Toxic | inactive | Non-toxic | > 90 | inactive | inactive | Active | inactive | Active | inactive | inactive | Active | Non-toxic | – | – | – | – | –
COC(=O)[C@@H](N)CCCNC(=N)N[N+](=O)[O-] | – | – | – | – | – | – | – | – | – | – | – | Active | – | – | – | – | – | – | – | –
CCCCCCn1cc(-c2cc3ccccc3oc2=O)nn1 | Active | Active | – | inactive | Non-toxic | > 90 | inactive | inactive | – | inactive | Active | Active | inactive | Active | Non-toxic | Toxic | Toxic | – | – | –
N=C(N)NN | – | – | – | – | – | – | – | – | – | – | – | – | – | – | – | – | – | Active | – | –
O=c1oc2ccccc2cc1-c1cn(-c2ccccc2)nn1 | Active | Active | – | inactive | Non-toxic | > 90 | inactive | inactive | Active | inactive | Active | inactive | inactive | Active | Non-toxic | – | – | Active | Active | Active
CCCCCCCCCCn1cc(-c2cc3ccccc3oc2=O)nn1 | Active | Active | Toxic | inactive | Non-toxic | > 90 | inactive | inactive | Active | inactive | Active | inactive | inactive | Active | Non-toxic | – | – | – | – | –
